Converted amounts (≈) assume the structure as drawn.
How the values were obtained:
Assay type in all cases: functional
Bacillus cereus = experiment: Antibacterial activity against Bacillus cereus after 24 hrs by broth microdilution method
Enterococcus faecalis = experiment: Antibacterial activity against Enterococcus faecalis MTCC 35550 after 24 hrs by broth microdilution method; settings: MTCC 35550, 24 h
Outline: (§1)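 Broth tube dilution in BHI broth, run in triplicate. Strains sub-cultured at 35 °C for 48 h. Inoculum grown in BHI at 35 °C for 2–6 h and adjusted to 0.5 McFarland. Ten-tube serial dilution of compound, 200 µL diluted culture added to each tube. Media plus culture tube as control. Incubated 24 h at 37 °C; MIC read by turbidity.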

Prevotella intermedia = experiment: Antibacterial activity against Prevotella intermedia after 24 hrs by broth microdilution method
Staphylococcus aureus = experiment: Antibacterial activity against Staphylococcus aureus MTCC 12598 after 24 hrs by broth microdilution method; settings: MTCC 12598, 24 h; outline: as §1
Escherichia coli = experiment: Antibacterial activity against Escherichia coli MTCC 443 after 24 hrs by broth microdilution method; settings: MTCC 443, 24 h; outline: as §1
Pseudomonas aeruginosa = experiment: Antibacterial activity against Pseudomonas aeruginosa MTCC 25668 after 24 hrs by broth microdilution method; settings: MTCC 25668, 24 h; outline: as §1
Erythrocyte = experiment: Anti-inflammatory activity in human RBC membranes assessed as inhibition of heat-induced hemolysis at 100 ug/mL incubated for 20 mins at 54 degC by UV-VIS spectrometer analysis relative to control
Outline: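 Washed human RBCs as 40% (v/v) stock in isotonic 10 mM sodium phosphate buffer pH 7.4 with 0.9% NaCl. Compound 0.1 mg/mL in isotonic buffer with 30 µL erythrocyte suspension, duplicate sets. One pair heated at 54 °C for 20 min, other held at 0-5 °C. Spun 3 min at 1300 rpm, supernatant absorbance at 540 nm. % inhibition = 100 × [1 − (OD2−OD1)/(OD3−OD1)]; vehicle control.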

## Cc1ccc2c(C(CC(=O)O)c3c(O)c4ccccc4oc3=O)cc(=O)oc2c1 (centres undefined)
Bacillus cereus
  MIC: 6.25 µg/mL (≈ 15.9 µM)
Enterococcus faecalis
  MIC: 3.25 µg/mL (≈ 8.28 µM)
Prevotella intermedia
  MIC: 25 µg/mL (≈ 63.7 µM)
Staphylococcus aureus
  MIC: 3.25 µg/mL (≈ 8.28 µM)
Escherichia coli
  MIC: 3.25 µg/mL (≈ 8.28 µM)
Pseudomonas aeruginosa
  MIC: 6.25 µg/mL (≈ 15.9 µM)
Erythrocyte
  inhibition at 100 µg/mL: 76.4%

## O=C1CC(c2cc(=O)oc3c2ccc2ccccc23)c2c(c3ccccc3oc2=O)O1 (centres undefined)
Bacillus cereus
  MIC: 25 µg/mL (≈ 60.9 µM)
Enterococcus faecalis
  MIC: 6.25 µg/mL (≈ 15.2 µM)
Prevotella intermedia
  MIC: 25 µg/mL (≈ 60.9 µM)
Staphylococcus aureus
  MIC: 25 µg/mL (≈ 60.9 µM)
Escherichia coli
  MIC: 6.25 µg/mL (≈ 15.2 µM)
Pseudomonas aeruginosa
  MIC: 1.56 µg/mL (≈ 3.8 µM)
Erythrocyte
  inhibition at 100 µg/mL: 37.6%

## CCOC(=O)C1=C(N)Oc2c(c(=O)oc3ccccc23)C1c1cc(=O)oc2cc(C)ccc12 (centres undefined)
Bacillus cereus
  MIC: 25 µg/mL (≈ 56.1 µM)
Enterococcus faecalis
  MIC: 6.25 µg/mL (≈ 14 µM)
Prevotella intermedia
  MIC: 6.25 µg/mL (≈ 14 µM)
Staphylococcus aureus
  MIC: 12.5 µg/mL (≈ 28.1 µM)
Escherichia coli
  MIC: 6.25 µg/mL (≈ 14 µM)
Pseudomonas aeruginosa
  MIC: 6.25 µg/mL (≈ 14 µM)
Erythrocyte
  inhibition at 100 µg/mL: 69.4%

## O=C(O)CC(c1c(O)c2ccccc2oc1=O)c1cc(=O)oc2ccc(Cl)cc12 (centres undefined)
Bacillus cereus
  MIC: 25 µg/mL (≈ 60.6 µM)
Enterococcus faecalis
  MIC: 1.56 µg/mL (≈ 3.78 µM)
Prevotella intermedia
  MIC: 3.25 µg/mL (≈ 7.87 µM)
Staphylococcus aureus
  MIC: 3.25 µg/mL (≈ 7.87 µM)
Escherichia coli
  MIC: 1.56 µg/mL (≈ 3.78 µM)
Pseudomonas aeruginosa
  MIC: 25 µg/mL (≈ 60.6 µM)
Erythrocyte
  inhibition at 100 µg/mL: 61.2%

## COc1ccc2oc(=O)cc(C(CC(=O)O)c3c(O)c4ccccc4oc3=O)c2c1 (centres undefined)
Bacillus cereus
  MIC: 6.25 µg/mL (≈ 15.3 µM)
Enterococcus faecalis
  MIC: 1.56 µg/mL (≈ 3.82 µM)
Prevotella intermedia
  MIC: 6.25 µg/mL (≈ 15.3 µM)
Staphylococcus aureus
  MIC: 3.25 µg/mL (≈ 7.96 µM)
Escherichia coli
  MIC: 1.56 µg/mL (≈ 3.82 µM)
Pseudomonas aeruginosa
  MIC: 1.56 µg/mL (≈ 3.82 µM)
Erythrocyte
  inhibition at 100 µg/mL: 23.3%

## O=C(O)CC(c1c(O)c2ccccc2oc1=O)c1cc(=O)oc2c1ccc1ccccc12 (centres undefined)
Bacillus cereus
  MIC: 6.25 µg/mL (≈ 14.6 µM)
Enterococcus faecalis
  MIC: 1.56 µg/mL (≈ 3.64 µM)
Prevotella intermedia
  MIC: 25 µg/mL (≈ 58.4 µM)
Staphylococcus aureus
  MIC: 6.25 µg/mL (≈ 14.6 µM)
Escherichia coli
  MIC: 3.25 µg/mL (≈ 7.59 µM)
Pseudomonas aeruginosa
  MIC: 6.25 µg/mL (≈ 14.6 µM)
Erythrocyte
  inhibition at 100 µg/mL: 59.1%

## Cc1ccc2c(C3C(C#N)=C(N)Oc4c3c(=O)oc3ccccc43)cc(=O)oc2c1 (centres undefined)
Bacillus cereus
  MIC: 1.56 µg/mL (≈ 3.92 µM)
Enterococcus faecalis
  MIC: 6.25 µg/mL (≈ 15.7 µM)
Prevotella intermedia
  MIC: 6.25 µg/mL (≈ 15.7 µM)
Staphylococcus aureus
  MIC: 1.56 µg/mL (≈ 3.92 µM)
Escherichia coli
  MIC: 1.56 µg/mL (≈ 3.92 µM)
Pseudomonas aeruginosa
  MIC: 1.56 µg/mL (≈ 3.92 µM)
Erythrocyte
  inhibition at 100 µg/mL: 69.1%

## COc1ccc2oc(=O)cc(C3C(C#N)=C(N)Oc4c3c(=O)oc3ccccc43)c2c1 (centres undefined)
Bacillus cereus
  MIC: 6.25 µg/mL (≈ 15.1 µM)
Enterococcus faecalis
  MIC: 3.25 µg/mL (≈ 7.84 µM)
Prevotella intermedia
  MIC: 6.25 µg/mL (≈ 15.1 µM)
Staphylococcus aureus
  MIC: 12.5 µg/mL (≈ 30.2 µM)
Escherichia coli
  MIC: 1.56 µg/mL (≈ 3.76 µM)
Pseudomonas aeruginosa
  MIC: 1.56 µg/mL (≈ 3.76 µM)
Erythrocyte
  inhibition at 100 µg/mL: 15.3%

## Cc1ccc2c(C3CC(=O)Oc4c3c(=O)oc3ccccc43)cc(=O)oc2c1 (centres undefined)
Bacillus cereus
  MIC: 6.25 µg/mL (≈ 16.7 µM)
Enterococcus faecalis
  MIC: 3.25 µg/mL (≈ 8.68 µM)
Prevotella intermedia
  MIC: 3.25 µg/mL (≈ 8.68 µM)
Staphylococcus aureus
  MIC: 6.25 µg/mL (≈ 16.7 µM)
Escherichia coli
  MIC: 1.56 µg/mL (≈ 4.17 µM)
Pseudomonas aeruginosa
  MIC: 25 µg/mL (≈ 66.8 µM)
Erythrocyte
  inhibition at 100 µg/mL: 36.8%

## CCOC(=O)C1=C(N)Oc2c(c(=O)oc3ccccc23)C1c1cc(=O)oc2ccc(OC)cc12 (centres undefined)
Bacillus cereus
  MIC: 6.25 µg/mL (≈ 13.5 µM)
Enterococcus faecalis
  MIC: 6.25 µg/mL (≈ 13.5 µM)
Prevotella intermedia
  MIC: 1.56 µg/mL (≈ 3.38 µM)
Staphylococcus aureus
  MIC: 6.25 µg/mL (≈ 13.5 µM)
Escherichia coli
  MIC: 6.25 µg/mL (≈ 13.5 µM)
Pseudomonas aeruginosa
  MIC: 25 µg/mL (≈ 54.2 µM)
Erythrocyte
  inhibition at 100 µg/mL: 52.1%

## Cc1ccc2oc(=O)cc(C3CC(=O)Oc4c3c(=O)oc3ccccc43)c2c1 (centres undefined)
Bacillus cereus
  MIC: 50 µg/mL (≈ 134 µM)
Enterococcus faecalis
  MIC: 6.25 µg/mL (≈ 16.7 µM)
Prevotella intermedia
  MIC: 3.25 µg/mL (≈ 8.68 µM)
Staphylococcus aureus
  MIC: 12.5 µg/mL (≈ 33.4 µM)
Escherichia coli
  MIC: 1.56 µg/mL (≈ 4.17 µM)
Pseudomonas aeruginosa
  MIC: 25 µg/mL (≈ 66.8 µM)
Erythrocyte
  inhibition at 100 µg/mL: 31.4%

## CCOC(=O)C1=C(N)Oc2c(c(=O)oc3ccccc23)C1c1cc(=O)oc2c1ccc1ccccc12 (centres undefined)
Bacillus cereus
  MIC: 6.25 µg/mL (≈ 13 µM)
Enterococcus faecalis
  MIC: 6.25 µg/mL (≈ 13 µM)
Prevotella intermedia
  MIC: 6.25 µg/mL (≈ 13 µM)
Staphylococcus aureus
  MIC: 6.25 µg/mL (≈ 13 µM)
Escherichia coli
  MIC: 1.56 µg/mL (≈ 3.24 µM)
Pseudomonas aeruginosa
  MIC: 1.56 µg/mL (≈ 3.24 µM)
Erythrocyte
  inhibition at 100 µg/mL: 61.2%

## COc1ccc2oc(=O)cc(C3CC(=O)Oc4c3c(=O)oc3ccccc43)c2c1 (centres undefined)
Bacillus cereus
  MIC: 6.25 µg/mL (≈ 16 µM)
Enterococcus faecalis
  MIC: 6.25 µg/mL (≈ 16 µM)
Prevotella intermedia
  MIC: 25 µg/mL (≈ 64 µM)
Staphylococcus aureus
  MIC: 6.25 µg/mL (≈ 16 µM)
Escherichia coli
  MIC: 3.25 µg/mL (≈ 8.33 µM)
Pseudomonas aeruginosa
  MIC: 6.25 µg/mL (≈ 16 µM)
Erythrocyte
  inhibition at 100 µg/mL: 50.5%

## O=C1CC(c2cc(=O)oc3ccc(Cl)cc23)c2c(c3ccccc3oc2=O)O1 (centres undefined)
Bacillus cereus
  MIC: 25 µg/mL (≈ 63.3 µM)
Enterococcus faecalis
  MIC: 3.25 µg/mL (≈ 8.23 µM)
Prevotella intermedia
  MIC: 6.25 µg/mL (≈ 15.8 µM)
Staphylococcus aureus
  MIC: 6.25 µg/mL (≈ 15.8 µM)
Escherichia coli
  MIC: 6.25 µg/mL (≈ 15.8 µM)
Pseudomonas aeruginosa
  MIC: 25 µg/mL (≈ 63.3 µM)
Erythrocyte
  inhibition at 100 µg/mL: 70.7%

## CC(=O)Oc1ccccc1C(=O)O [ASPIRIN]
Erythrocyte
  inhibition at 100 µg/mL: 36.2%

## Cc1ccc2oc(=O)cc(C(CC(=O)O)c3c(O)c4ccccc4oc3=O)c2c1 (centres undefined)
Bacillus cereus
  MIC: 25 µg/mL (≈ 63.7 µM)
Enterococcus faecalis
  MIC: 1.56 µg/mL (≈ 3.98 µM)
Prevotella intermedia
  MIC: 6.25 µg/mL (≈ 15.9 µM)
Staphylococcus aureus
  MIC: 1.56 µg/mL (≈ 3.98 µM)
Escherichia coli
  MIC: 3.25 µg/mL (≈ 8.28 µM)
Pseudomonas aeruginosa
  MIC: 25 µg/mL (≈ 63.7 µM)
Erythrocyte
  inhibition at 100 µg/mL: 14.1%

## O=C(O)c1cn(C2CC2)c2cc(N3CCNCC3)c(F)cc2c1=O [CIPROFLOXACIN]
Bacillus cereus
  MIC: 6.25 µg/mL (≈ 18.9 µM)
Enterococcus faecalis
  MIC: 6.25 µg/mL (≈ 18.9 µM)
Prevotella intermedia
  MIC: 6.25 µg/mL (≈ 18.9 µM)

## CCOC(=O)C1=C(N)Oc2c(c(=O)oc3ccccc23)C1c1cc(=O)oc2ccc(C)cc12 (centres undefined)
Bacillus cereus
  MIC: 6.25 µg/mL (≈ 14 µM)
Enterococcus faecalis
  MIC: 6.25 µg/mL (≈ 14 µM)
Prevotella intermedia
  MIC: 6.25 µg/mL (≈ 14 µM)
Staphylococcus aureus
  MIC: 3.25 µg/mL (≈ 7.3 µM)
Escherichia coli
  MIC: 1.56 µg/mL (≈ 3.5 µM)
Pseudomonas aeruginosa
  MIC: 6.25 µg/mL (≈ 14 µM)
Erythrocyte
  inhibition at 100 µg/mL: 42.3%

## CCOC(=O)C1=C(N)Oc2c(c(=O)oc3ccccc23)C1c1cc(=O)oc2ccc(Cl)cc12 (centres undefined)
Bacillus cereus
  MIC: 25 µg/mL (≈ 53.7 µM)
Enterococcus faecalis
  MIC: 1.56 µg/mL (≈ 3.35 µM)
Prevotella intermedia
  MIC: 1.56 µg/mL (≈ 3.35 µM)
Staphylococcus aureus
  MIC: 12.5 µg/mL (≈ 26.8 µM)
Escherichia coli
  MIC: 6.25 µg/mL (≈ 13.4 µM)
Pseudomonas aeruginosa
  MIC: 1.56 µg/mL (≈ 3.35 µM)
Erythrocyte
  inhibition at 100 µg/mL: 62.2%

## N#CC1=C(N)Oc2c(c(=O)oc3ccccc23)C1c1cc(=O)oc2c1ccc1ccccc12 (centres undefined)
Bacillus cereus
  MIC: 1.56 µg/mL (≈ 3.59 µM)
Enterococcus faecalis
  MIC: 1.56 µg/mL (≈ 3.59 µM)
Prevotella intermedia
  MIC: 1.56 µg/mL (≈ 3.59 µM)
Staphylococcus aureus
  MIC: 3.25 µg/mL (≈ 7.48 µM)
Escherichia coli
  MIC: 6.25 µg/mL (≈ 14.4 µM)
Pseudomonas aeruginosa
  MIC: 25 µg/mL (≈ 57.5 µM)
Erythrocyte
  inhibition at 100 µg/mL: 54.4%

## N#CC1=C(N)Oc2c(c(=O)oc3ccccc23)C1c1cc(=O)oc2ccc(Cl)cc12 (centres undefined)
Bacillus cereus
  MIC: 25 µg/mL (≈ 59.7 µM)
Enterococcus faecalis
  MIC: 3.25 µg/mL (≈ 7.76 µM)
Prevotella intermedia
  MIC: 6.25 µg/mL (≈ 14.9 µM)
Staphylococcus aureus
  MIC: 25 µg/mL (≈ 59.7 µM)
Escherichia coli
  MIC: 6.25 µg/mL (≈ 14.9 µM)
Pseudomonas aeruginosa
  MIC: 6.25 µg/mL (≈ 14.9 µM)
Erythrocyte
  inhibition at 100 µg/mL: 43.3%

## Cc1ccc2oc(=O)cc(C3C(C#N)=C(N)Oc4c3c(=O)oc3ccccc43)c2c1 (centres undefined)
Bacillus cereus
  MIC: 6.25 µg/mL (≈ 15.7 µM)
Enterococcus faecalis
  MIC: 1.56 µg/mL (≈ 3.92 µM)
Prevotella intermedia
  MIC: 6.25 µg/mL (≈ 15.7 µM)
Staphylococcus aureus
  MIC: 6.25 µg/mL (≈ 15.7 µM)
Escherichia coli
  MIC: 6.25 µg/mL (≈ 15.7 µM)
Pseudomonas aeruginosa
  MIC: 25 µg/mL (≈ 62.8 µM)
Erythrocyte
  inhibition at 100 µg/mL: 11.2%
